Laboratory results reported in ChEMBL document CHEMBL1123753, “Substituted 1,3,4-thiadiazoles with anticonvulsant activity. 3. Guanidines” (J Med Chem, 1987).

Tests used:
Mus musculus [1] = assay: Maximal metrazole seizures was determined for the inhibition of hind limb tonus in mouse 1 hr after po dosing; format: functional; conditions: Hindlimb
Summary of the method: (§1)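 Oral dosing, with seizures assessed 1 h later. The endpoint is inhibition of hind limb tonus, expressed as ED50 in mg/kg po.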

Mus musculus [2] = assay: Maximal electroshock seizures was determined for the inhibition of hind limb tonus in mouse by 1 hr after po dose; format: functional; conditions: Hindlimb; summary of the method: as §1
[3] = Tested for the neurotoxicity in mouse rotarod test was reported 1 hr after po dosing; format: toxicity, organism-based; conditions: in vivo
Summary of the method: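 Trained mice were placed on a rotating rod 1 h after oral dosing. TD50 (mg/kg) is the dose at which 50% of animals fall off the rod, reported with its range.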

Rattus norvegicus = assay: Maximal electroshock seizures determined for the inhibition of hind limb tonus in rat 1 hr after po dosing; format: functional; conditions: Hindlimb; summary of the method: as §1
[4] = Tested for the neurotoxicity in mouse rotarod test was reported 2 hr after po dosing; format: toxicity, organism-based; conditions: in vivo

Row | Structure (SMILES) | ED50 (Mus musculus [1]) [mg/kg] | ED50 (Mus musculus [2]) [mg/kg] | TD50 at 1 h [3] [mg/kg] | ED50 (Rattus norvegicus) [mg/kg] | TD50 at 2 h [4] [mg/kg]
1 | CN(C1=NCCN1)c1nnc(-c2ccccc2C(F)(F)F)s1 | > 100 | > 100 | – | – | –
2 | FC(F)(F)c1ccccc1-c1nnc(NC2=NCCN2)s1 | > 100 | > 100 | – | – | –
3 | C/N=C(\N)Nc1nnc(-c2ccccc2C(F)(F)F)s1 | 44 | 49 | > 400 | – | –
4 | CCCC/N=C(\N)Nc1nnc(-c2ccccc2C(F)(F)F)s1 | 225 | 142 | – | – | –
5 | N=C(N)Nc1nnc(-c2ccccc2C(F)(F)F)s1 | 45 | 27 | 384 | 22 | –
6 | CN(C)CCC/N=C(\N)Nc1nnc(-c2ccccc2C(F)(F)F)s1 | > 100 | > 100 | – | – | –
7 | COCCC/N=C(\N)Nc1nnc(-c2ccccc2C(F)(F)F)s1 | 78 | > 100 | – | – | –
8 | N=C(NCc1ccccc1)Nc1nnc(-c2ccccc2C(F)(F)F)s1 | > 100 | > 100 | – | – | –
9 | CN(N)c1nnc(-c2ccc(-c3ccccc3)cc2)s1 | 27 | 18 | – | 16 | > 1000
10 | NC(=O)N1c2ccccc2C=Cc2ccccc21 [CARBAMAZEPINE] | 11 | 20 | – | 4 | –
11 | CCC1(c2ccccc2)C(=O)NC(=O)NC1=O [PHENOBARBITAL] | 4 | 12 | – | 9 | –
12 | O=C1NC(=O)C(c2ccccc2)(c2ccccc2)N1 [PHENYTOIN] | 8 | 8 | – | 14 | –
